{"source": "paper PMC11476771", "about": "(BMC Nephrology, 2024)", "key": {"[1]": {"assay": "Safety", "type": "in vivo, human", "details": "single IV 3.0 mcg/kg"}, "[2]": {"assay": "Multiple-dose phase 2", "type": "in vivo, human", "details": "for Dose proportionality of Cmax and AUC0 − 48 (power model): 0.5, 1.0, 2.5 mcg/kg, 95% CIs included 1", "summary_of_the_method": "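Randomized, double-blind, placebo-controlled dose escalation in HD subjects. Sequential cohorts of 8 (6 active, 2 placebo), randomized 3:1 within strata of urine output. IV bolus given within 15 min after each of 3 HD sessions over 1 week. Serial plasma sampled days 1–8 by LC-MS/MS (LLOQ 0.1 ng/mL). Noncompartmental parameters; RAC from day 5:day 1 AUC0−48; power-model dose proportionality.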"}, "[3]": {"details": "hemodialysis patients after treatment discontinued; cited from earlier work"}, "[4]": {"type": "in vivo, human", "summary_of_the_method": "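Open-label, parallel-group, single 3.0 mcg/kg IV dose by check-in weight in NDD subjects stratified by MDRD eGFR, and in matched healthy controls. Plasma sampled predose to 72 h; urine collected in intervals to 72 h. LC-MS/MS (LLOQ 0.1 ng/mL plasma, 1.0 ng/mL urine); noncompartmental parameters. ANCOVA on ln Cmax/AUCinf (covariates age, weight, BMI, sex) gave geometric mean ratios with 90% CI. CL was regressed linearly on eGFR.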"}, "[5]": {"assay": "Safety", "type": "in vivo, human", "details": "HD subjects; multiple-dose PK study"}}, "note": "Where two headings read alike, the source gives them in different places.", "data": [{"smiles": "CC(C)C[C@@H](NC(=O)[C@@H](Cc1ccccc1)NC(=O)[C@H](N)Cc1ccccc1)C(=O)N[C@H](CCCCN)C(=O)N1CCC(N)(C(=O)O)CC1", "note": "[difelikefalin]", "values": [{"measurement": "Subjects with vomiting", "setting": "[1]; 3/36 subjects", "value": 8.3, "unit": "%"}, {"measurement": "Subjects with dizziness", "setting": "[1]; 4/36 subjects", "value": 11.1, "unit": "%"}, {"measurement": "Subjects with mild headache", "setting": "[1]; 4/36 subjects", "value": 11.1, "unit": "%"}, {"measurement": "Subjects with paresthesia (mild)", "setting": "[1]; 5/36 subjects", "value": 13.9, "unit": "%"}, {"measurement": "Subjects reporting TEAEs", "setting": "[1]; 17/36 subjects", "value": 47.2, "unit": "%"}, {"measurement": "Serious AEs", "setting": "[1]; all 36 subjects", "value": "none were serious AEs"}, {"measurement": "Total number of TEAEs", "setting": "[1]; all 36 subjects", "value": 37}, {"measurement": "TEAEs considered related to study drug", "setting": "[1]; all 36 subjects, number of events", "value": 17}, {"measurement": "TEAEs of moderate severity", "setting": "[1]; number of events, most TEAEs mild", "value": 7}, {"measurement": "Dose proportionality of Cmax and AUC0 − 48 (power model)", "setting": "[2]; HD subjects", "value": "slope values were all close to unity"}, {"measurement": "Dose proportionality of Cmax and AUC0 − 48 (power model)", "setting": "[2]; HD subjects, listed as IV difelikefalin", "value": "demonstrated dose proportionality"}, {"measurement": "Mean t1/2, range over dose groups", "setting": "[2]; HD subjects, day 1, 0.5-2.5 mcg/kg", "value": "1390 to 1870", "unit": "min"}, {"measurement": "Mean accumulation ratio (RAC), range over dose groups", "setting": "[2]; HD subjects, day 5, 3 dose groups", "value": "1.0–1.2"}, {"measurement": "Increase of half-life in HD subjects compared with normal renal function", "setting": "[2]; cross-study comparison", "value": "approximately 10 fold"}, {"measurement": "Clearance in HD subjects prior to dialysis as % of healthy subjects", "setting": "[2]; cross-study comparison, reference is 2.5 mcg/kg HD group", "value": 14, "unit": "%"}, {"measurement": "Tmax", "setting": "[2]; human, in vivo, iv", "value": 5, "unit": "min"}, {"measurement": "Detectability in plasma after dialysis cycles", "setting": "[3]", "value": "no longer detectable in plasma after 2 dialysis cycles"}, {"measurement": "Reduction of plasma concentration by a single dialysis cycle", "setting": "[3]", "value": "approximately 83%"}, {"measurement": "Intercept of total CL versus eGFR", "setting": "[4]; CL value = intercept + slope * eGFR, IV 3.0 mcg/kg, 95% CI 3.734794–20.470724", "value": 12.1}, {"measurement": "Slope of total CL versus eGFR", "setting": "[4]; CL value = intercept + slope * eGFR, IV 3.0 mcg/kg, NDD subjects with impaired or normal renal function, 95% CI 0.482284–0.718031, P < 0.0001", "value": 0.6002}, {"measurement": "Exposure relative to healthy subjects", "setting": "[4]; moderate renal impairment vs healthy subjects, single IV 3.0 mcg/kg", "value": 1.7, "unit": "fold"}, {"measurement": "Reduction of clearance compared with healthy subjects", "setting": "[4]; moderate renal impairment, single IV 3.0 mcg/kg", "value": 47.0, "unit": "%"}, {"measurement": "Exposure relative to healthy subjects", "setting": "[4]; severe renal impairment vs healthy subjects, single IV 3.0 mcg/kg", "value": 3.3, "unit": "fold"}, {"measurement": "Reduction of clearance compared with healthy subjects", "setting": "[4]; severe renal impairment, single IV 3.0 mcg/kg", "value": 71.7, "unit": "%"}, {"measurement": "Time of peak plasma concentration", "setting": "[4]; single IV 3.0 mcg/kg, first post-dose PK sample, across all treatment groups", "value": "2 to 3", "unit": "min"}, {"measurement": "SAEs, severe TEAEs, TEAEs leading to discontinuation, deaths", "setting": "[5]", "value": "no SAEs, severe TEAEs, TEAEs that led to drug discontinuations, or deaths"}]}]}
